Data set [1] in a line: folding enthalpy; higher = less favourable; fluorescence melt of hairpins on a sequencing array, two-state fit. Conditions: sodium 0.088 M. Put shortly: (§1)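 Bootstrapped two-state fits yielded melting temperature and folding enthalpy for library hairpins. Cy3 fluorescence, with annealed Cy3 and quencher oligos, was imaged on a sequenced MiSeq flow cell in 50 mM Na-HEPES pH 8.0, 25 mM NaCl in 2.5 °C steps up to 60 °C, and normalised to pre-quench Cy3 and to control constructs. Four replicates were combined by inverse variance, and fitted temperatures were raised by 9.35 °C to match UV melts.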

The nature of data set [2]: melting temperature; fluorescence melt of hairpins on a sequencing array, two-state fit, raised by 9.35 °C to match UV melts. The conditions noted are these: sodium 0.088 M. The procedure, abridged: as §1

Regarding CGGCCGGAAACGGGCCCG ((((((....)))..))), in data set [1], the folding enthalpy was -9.66 kcal/mol. Moreover, the Tm in data set [2] came to 46.8 °C.

Take GATCGATGCGTCGATC ((((((....)))))): the folding enthalpy in data set [1] was -43.7 kcal/mol. The Tm in data set [2] turned out to be 57 °C.

For GTCGTTACGAAAGTAGAC (((..(((....)))))), the folding enthalpy in data set [1] is -29.1 kcal/mol. In addition, the Tm in data set [2] is 44.8 °C.

Consider GATCGAGCCTTCGATC ((((((....)))))), for which the folding enthalpy in data set [1] was -39.5 kcal/mol. For the same sequence, the Tm in data set [2] was found to be 56.4 °C.

As for GTTGTGCGAAAGCAAAAC (((.(((....))).))), the folding enthalpy in data set [1] is -24 kcal/mol. In addition, in data set [2], the Tm was 48.7 °C.

With GCCACGCGAAAGCTTAGC ((.(.((....)).).)), the folding enthalpy in data set [1] was -6.78 kcal/mol. For the same sequence, the Tm in data set [2] worked out at 30.1 °C.

In the case of GCGGAGCGAAAGCCCCGC ((((.((....)).)))), the folding enthalpy in data set [1] was -35.3 kcal/mol. In addition, the Tm in data set [2] turned out to be 68.7 °C.

Consider GATCAGACGTCTGATC ((((((....)))))), for which the folding enthalpy in data set [1] is -60.5 kcal/mol. Also, the Tm in data set [2] came out at 55 °C.

As to GACGAAGGAAACTTTGTC (((.(((....))).))), in data set [1], the folding enthalpy was -28.3 kcal/mol. Further, the Tm in data set [2] was 41.6 °C.

On to CGGGCACGGAAACGTCCG (((..(((....)))))), for which, in data set [1], the folding enthalpy is -19.9 kcal/mol. Moreover, in data set [2], the Tm was determined as 38.9 °C.

In the case of GCAGTGGCGAAAGCCTGC (((..(((....)))))), the folding enthalpy in data set [1] is -19.3 kcal/mol. The Tm in data set [2] was 58.3 °C.

Consider GATCCATAGGTGGATC ((((((....)))))), for which the folding enthalpy in data set [1] is -36 kcal/mol. In data set [2], the Tm stood at 52 °C.

Regarding GCTTGACCGAAAGGTAGC (((..(((....)))))), in data set [1], the folding enthalpy was -21.4 kcal/mol. The Tm in data set [2] is 38.7 °C.

For GCGGGCCCCCGC ((((....)))), the folding enthalpy in data set [1] was -23.5 kcal/mol. Besides, the Tm in data set [2] was determined as 64.4 °C.

As to GATCTATCCGTAGATC ((((((....)))))), the folding enthalpy in data set [1] is -30.1 kcal/mol. For the same sequence, the Tm in data set [2] was 43.1 °C.

On to GCGAATTTCGC ((((...)))), for which the folding enthalpy in data set [1] is -24.8 kcal/mol. For the same sequence, the Tm in data set [2] was 48.8 °C.

On to GATCACCTGGTGATC ((((((...)))))), for which, in data set [1], the folding enthalpy was -33.1 kcal/mol. Besides, the Tm in data set [2] was 58.1 °C.

For the sequence ATGGGGAAACCCAT (((((....))))), in data set [1], the folding enthalpy was -23.4 kcal/mol. In addition, in data set [2], the Tm amounted to 47.3 °C.

With GGTCAAGGAAACTTGGTC (..((((....))))..), the folding enthalpy in data set [1] is -13.9 kcal/mol. The Tm in data set [2] came to 29.7 °C.

On to GACAGTACGAAAGTAGTC (((..(((....)))))), for which, in data set [1], the folding enthalpy was -16.2 kcal/mol. In data set [2], the Tm amounted to 31.1 °C.

In the case of GTTGCACGAAAGTGAAAC (((.(((....))).))), the folding enthalpy in data set [1] was -31.5 kcal/mol. Also, the Tm in data set [2] was 51.8 °C.

GCCTCGCGAAAGCACGGC (((..((....))..))): the folding enthalpy in data set [1] was -22.5 kcal/mol. The Tm in data set [2] was 54.1 °C.

On to GATCAAGATTTGATC ((((((...)))))), for which the folding enthalpy in data set [1] is -29.6 kcal/mol. Besides, in data set [2], the Tm was 40.7 °C.

For GGGCGCGAAAGCGAGCCC ((((((....)))..))), the folding enthalpy in data set [1] was -16.7 kcal/mol. The Tm in data set [2] was found to be 66.2 °C.

For the sequence GAAGTGACGAAAGTCTTC (((..(((....)))))), in data set [1], the folding enthalpy was -8.64 kcal/mol. Further, the Tm in data set [2] was 27.8 °C.

As to CGTCCGGAAACGGTCACG ((((((....)))..))), in data set [1], the folding enthalpy is -13.9 kcal/mol. Further, in data set [2], the Tm came to 35.2 °C.

Take GGCTTCGAAAGAACAGCC ((((((....)))..))): the folding enthalpy in data set [1] was -29.7 kcal/mol. Also, the Tm in data set [2] turned out to be 43.1 °C.

As to GATCTGGTTCAGATC ((((((...)))))), the folding enthalpy in data set [1] is -36.5 kcal/mol. Also, in data set [2], the Tm turned out to be 49.9 °C.

Consider GATCAGGGACCTGATC ((((((....)))))), for which the folding enthalpy in data set [1] was -50.5 kcal/mol. Moreover, the Tm in data set [2] stood at 54.3 °C.

Regarding GACCAGGGAAACCTAGTC (((.(((....))).))), in data set [1], the folding enthalpy is -16.9 kcal/mol. In data set [2], the Tm was 32.7 °C.

Take GCGGATGGCCGC ((((....)))): the folding enthalpy in data set [1] is -21 kcal/mol. Further, the Tm in data set [2] turned out to be 54.6 °C.

Values taken from the array DNA melting data of Ke et al. (doi:10.1101/2024.01.08.574731).
